In series [1] the test system is MDA-MB-435. As to the kind of experiment: Antiproliferative activity against human MDA-MB-435 cells after 48 hrs by SRB assay. The conditions noted are these: MDA-MB-435, 48 h. It counts as functional, cell-based. The essentials:
(§1)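 Cell growth measured by sulforhodamine B assay across a concentration range. IC50 is taken from the dose-response curves, as mean ± SD of at least 3 independent experiments, each run in triplicate. HeLa WT-βIII cells express βIII tubulin. SK-OV-3 MDR-1-M6/6 cells are the P-glycoprotein-expressing isogenic partner of parental SK-OV-3.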
Background: In SRB staining, fixed cells bind dye roughly in proportion to their protein.

Series [2] relates to HeLa. The series can be described thus: Antiproliferative activity against human HeLa cells after 48 hrs by SRB assay. It counts as functional, cell-based. The gist of the method:
as §1

The test system of series [3] is HeLa. The series can be described thus: Antiproliferative activity against human HeLa cells expressing wild type beta3 tubulin after 48 hrs by SRB assay. It counts as functional, cell-based. The gist of the method: as §1
Series [4] concerns HeLa. As to the kind of experiment: Resistance index, ratio of IC50 for human HeLa cells expressing wild type beta3 tubulin to IC50 for human HeLa cells. It counts as functional. The gist of the method: (§2)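 Relative resistance is the SRB IC50 in the expressing line divided by the IC50 in the isogenic parental line. The pairs are HeLa WT-βIII over HeLa (βIII tubulin) and SK-OV-3 MDR-1-M6/6 over SK-OV-3 (P-glycoprotein).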

Series [5] relates to SK-OV-3. As to the kind of experiment: Antiproliferative activity against human SKOV3 cells after 48 hrs by SRB assay. It counts as functional, cell-based. The note with it: SK-OV-3, 48 h. The essentials:
as §1

Series [6] can be described thus: Antiproliferative activity against human SKOV3-MDR1-M6/6 cells after 48 hrs by SRB assay. It counts as functional, cell-based. The conditions noted are these: SKOV3-MDR1-M6/6, 48 h. The essentials:
as §1

Series [7] is described as follows: Resistance index, ratio of IC50 for human SKOV3-MDR1-M6/6 cells to IC50 for human SKOV3 cells. It counts as functional. The gist of the method:
as §2

A short description of series [8]: Induction of tubulin depolymerization in rat A-10 cells after 18 hrs by indirect immunofluorescence method. It counts as cell-based. The gist of the method: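 A-10 cells exposed to a wide range of concentrations. Microtubules stained by indirect immunofluorescence, with nuclei counterstained. The percentage of depolymerized cellular microtubules is estimated visually. EC50, the concentration giving 50% loss of cellular microtubules, is found by linear regression.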

The subject of series [9] is MDA-MB-435. As to the kind of experiment: Antitumor activity against human MDA-MB-435 cells xenografted in athymic nude mouse assessed as tumor growth inhibition at 20 mg/kg, ip administered on day 2,4,6,8, and 11 measured on day 14. It counts as functional, organism-based. The essentials: (§3)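 Female athymic nude mice, six weeks old, bearing bilateral MDA-MB-435 xenografts averaging 200 mm3 at the start of treatment. […] Body weight recorded twice weekly through day 14. Tumor volumes analysed by 2-way ANOVA with Dunnett's post-hoc test.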

The subject of series [10] is Mus musculus. As to the kind of experiment: Toxicity in athymic nude mouse xenografted with human MDA-MB-435 cells assessed as body weight loss at 20 mg/kg, ip administered on day 2, 4, 6, 8 and 11 measured on day 14. It counts as organism-based. The conditions noted are these: in vivo. The gist of the method:
as §3
A general note: A xenograft is tissue or cells of one species grown in another, often human tumour cells in immunodeficient mice.

In series [11] the test system is MDA-MB-435. The series can be described thus: Antitumor activity against human MDA-MB-435 cells xenografted in athymic nude mouse assessed as tumor growth inhibition at 75 mg/kg, ip administered daily for 9 days measured on day 14. It counts as functional, organism-based. The gist of the method: (§4)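 Six-week-old female athymic nude mice implanted bilaterally with MDA-MB-435 cells. Dosing starts when tumors average 200 mm3. Drug given at 75 mg/kg/dose i.p. daily on days 0–8, solubilized in 2:1 Tween80:DMSO and diluted into PBS. Mice weighed twice weekly. On day 14, tumors excised and weighed and compared with control by unpaired two-tailed Student's t-test. Tumor volumes analysed by 2-way ANOVA with Dunnett's test.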

Series [12] has as its system MDA-MB-435. As to the kind of experiment: Antitumor activity against human MDA-MB-435 cells xenografted in athymic nude mouse assessed as reduction in mean tumor mass at 75 mg/kg, ip administered daily for 9 days measured on day 14. It counts as functional, organism-based. The essentials: as §4
For series [13], the system named is Mus musculus. The series can be described thus: Toxicity in athymic nude mouse xenografted with human MDA-MB-435 cells assessed as overt toxicity at 75 mg/kg, ip administered daily for 9 days measured on day 14. It counts as organism-based. The conditions noted are these: in vivo, 216 h. The essentials:
as §4

The source made the active and inactive calls. The rule behind the calls is not given here.

By IC50 is commonly meant the concentration at which inhibition is half-maximal. A word on the EC50: it is the concentration at which the effect is half-maximal. Low values mean an effect from little substance, high ones a need for much substance.

As to `CCOC(=O)c1[nH]c(/C=N/O)c(-c2ccc(OC)c(OC)c2OC)c1Br`, the IC50 stood at 14 nM in [1]; 18 nM in series [2]; 25 nM in series [3]; 23.1 nM in series [5]; 41.6 nM in series [6]. Moreover, the figures for the “Ratio IC50” value in series [4] and in series [7] were 1.4 and 1.8, respectively. This molecule registered an EC50 in series [8] of 56 nM.
For the molecule `CCOC(=O)c1[nH]c(Cl)c(-c2ccc(OC)c(OC)c2OC)c1Cl`, the IC50 is 116 nM in series [1]; 131 nM in series [2]; 140 nM in series [3]; 210 nM in series [5]; 140 nM in series [6]. For the same molecule, the “Ratio IC50” value worked out at 1.1 in series [4] and 0.67 in series [7]. Besides, a half-maximal effect in series [8] (EC50) was put at 1000 nM.
As for `CCOC(=O)c1[nH]c(/C=N\O)c(-c2ccc(OC)c(OC)c2OC)c1Br`, the IC50 in [1] came out at 25.3 nM; in series [2] it was 29.4 nM; in [3] it was 31.3 nM; in [5], 33.7 nM; in series [6], 49.6 nM. The entries for the “Ratio IC50” value in [4] and in [7] were 1.1 and 1.5, respectively. In [8], this molecule registered an EC50 of 108 nM.
For the molecule `CC(=O)O[C@H]1C(=O)[C@@]2(C)[C@H]([C@H](OC(=O)c3ccccc3)[C@]3(O)C[C@H](OC(=O)[C@H](O)[C@@H](NC(=O)c4ccccc4)c4ccccc4)C(C)=C1C3(C)C)[C@]1(OC(C)=O)CO[C@@H]1C[C@@H]2O` [PACLITAXEL], the IC50 in series [1] came out at 2 nM; in [2] it was 1.5 nM; in series [3], 21.1 nM; in series [6], 2330 nM. Also, in [9], the TGI entry is “Active”. For the same molecule, the Activity in [10] was found to be 2.5%.
As for `CCOC(=O)c1[nH]c(C#N)c(-c2ccc(OC)c(OC)c2OC)c1Br`, the IC50 worked out at 19.6 nM in series [1]; 20.6 nM in [2]; 26.1 nM in series [3]; 26.2 nM in series [5]; 42.2 nM in [6]. Moreover, the “Ratio IC50” value in series [4] was 1.3; in series [7], 1.6. Besides, in [8], the concentration giving a half-maximal response (EC50) was determined as 88 nM.
As to `CCOC(=O)c1[nH]c(Br)c(-c2ccc(OC)c(OC)c2OC)c1Br`, the IC50 came to 10.4 nM in [1]; 12.9 nM in series [2]; 15.7 nM in series [3]; 15.2 nM in series [5]; 10.6 nM in series [6]. The results for the “Ratio IC50” value in series [4] and in [7] were 1.2 and 0.7, respectively. This molecule also showed an EC50 in series [8] of 37 nM.
Take `CCOC(=O)c1[nH]c(C=NO)c(-c2ccc(OC)c(OC)c2OC)c1Br` (mixture of isomers): the IC50 was determined as 2.7 nM in series [1]; 5 nM in series [2]; 4.1 nM in [3]; 5.3 nM in [5]; 6.6 nM in series [6]. Further, the “Ratio IC50” value in [4] is given as 0.9; in series [7], 1.2. In series [8], this molecule gave an EC50 of 9.2 nM. Moreover, the TGI result in series [11] was “Active”. In [12], the result was Active. The Activity result in series [13] is “Non-Toxic”.

Values taken from ChEMBL document CHEMBL4033654, “Ortho group activation of a bromopyrrole ester in Suzuki-Miyaura cross-coupling reactions: Application to the synthesis of new microtubule depolymerizing agents with potent cytotoxic activities” (Bioorg Med Chem, 2017).
